Laboratory results published in ChEMBL document CHEMBL4425109, “Optimization of Cyclic Plasmin Inhibitors: From Benzamidines to Benzylamines” (J Med Chem, 2016).

Columns and labels:
[1] = molecular target: T1, Plasminogen (Homo sapiens, UniProt P00747); test: Inhibition of human plasmin using Mes-DSer(Bzl)-Phe-Arg-AMC as substrate by Dixon plot analysis
Target sequence in this assay (P00747 97-580 limits assumed): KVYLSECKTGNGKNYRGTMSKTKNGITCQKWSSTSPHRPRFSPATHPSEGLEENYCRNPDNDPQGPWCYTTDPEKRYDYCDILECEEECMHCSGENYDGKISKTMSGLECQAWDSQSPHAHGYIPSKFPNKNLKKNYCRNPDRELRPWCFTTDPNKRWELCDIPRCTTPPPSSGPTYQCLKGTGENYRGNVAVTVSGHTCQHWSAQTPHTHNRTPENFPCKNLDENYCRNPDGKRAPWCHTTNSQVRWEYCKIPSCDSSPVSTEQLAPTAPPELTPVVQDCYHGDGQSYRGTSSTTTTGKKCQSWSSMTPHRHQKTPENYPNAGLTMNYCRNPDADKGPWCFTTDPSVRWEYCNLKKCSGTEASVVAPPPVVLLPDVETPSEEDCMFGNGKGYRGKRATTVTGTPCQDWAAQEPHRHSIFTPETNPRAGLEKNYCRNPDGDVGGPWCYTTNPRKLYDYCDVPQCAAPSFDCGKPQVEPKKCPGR
Target sequence in this assay (P00747 581-810 limits assumed): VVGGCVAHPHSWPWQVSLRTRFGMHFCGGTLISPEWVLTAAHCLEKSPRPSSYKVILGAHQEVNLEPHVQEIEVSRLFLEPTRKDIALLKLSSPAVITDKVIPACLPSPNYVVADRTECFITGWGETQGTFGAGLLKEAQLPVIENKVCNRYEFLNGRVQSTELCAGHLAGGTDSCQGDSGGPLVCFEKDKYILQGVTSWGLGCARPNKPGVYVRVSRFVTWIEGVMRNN

[2] = tested on: Plasma; test: Antifibrinolytic activity in human plasma assessed as inhibition of tPA-induced plasmin formation after 40 mins; assay type: functional, cell-free
How it was run: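 Citrated human plasma at 37 °C with CaCl2 (12.5 mM in assay), tissue factor (stock 1/500 in assay) and tPA (12.3 nM in assay). Inhibitor dilutions, from 10 mM DMSO stocks diluted in 0.9% NaCl, were preincubated 5 min at 37 °C with these reagents, then started with prewarmed plasma. OD405 was read over 40 min.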

[3] = molecular target: T1, Plasminogen; test: Binding affinity to human plasmin assessed as slow binding constant in presence of Mes-DArg-Phe-Arg-AMC after 20 mins by Dixon plot analysis
Target sequence in this assay (P00747 97-580 limits assumed): as the sequence (P00747 97-580 limits assumed) above
Target sequence in this assay (P00747 581-810 limits assumed): as the sequence (P00747 581-810 limits assumed) above

[4] = molecular target: Trypsin (Sus scrofa, UniProt P00761); test: Inhibition of porcine trypsin using Mes-DArg-Gly-Arg-AMC as substrate by Dixon plot analysis
How it was run: (§1)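 Porcine trypsin, 30 pM final, with substrate Mes-DArg-Gly-Arg-AMC (KM 8.3 μM). Buffer was 50 mM Tris·HCl pH 8.0 containing 154 mM NaCl, at room temperature. Reaction was started by enzyme and fluorescence read at ex 355 / em 460 nm. Ki was obtained from Dixon plots, mean of at least two measurements.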

[5] = molecular target: Vitamin K-dependent protein C (Homo sapiens, UniProt P04070); test: Inhibition of human activated Protein C using Mes-DArg-Pro-Arg-AMC as substrate by Dixon plot analysis
How it was run: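 Human aPC, 293 pM final. Run at room temperature in 50 mM Tris·HCl pH 8.0 with 154 mM NaCl. Substrate Mes-DArg-Pro-Arg-AMC, KM 26 μM. Fluorescence was read at ex 355 / em 460 nm, with reaction started by enzyme. Ki came from Dixon plots, mean of at least two measurements.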

[6] = molecular target: Coagulation factor X (Homo sapiens, UniProt P00742); test: Inhibition of human f10a using Mes-DArg-Pro-Arg-AMC as substrate by Dixon plot analysis
How it was run: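 Human factor Xa, 97 pM in assay, in 50 mM Tris·HCl pH 8.0 with 154 mM NaCl at room temperature. Fluorogenic substrate Mes-DArg-Pro-Arg-AMC (KM 28 μM), read at ex 355 / em 460 nm after starting with enzyme. Ki was taken from Dixon plots and averaged over at least two measurements.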

[7] = molecular target: Plasma kallikrein (Homo sapiens, UniProt P03952); test: Inhibition of human plasma kallikrein using Mes-DArg-Pro-Arg-AMC as substrate by Dixon plot analysis
How it was run: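 Human plasma kallikrein (112 pM final) was assayed at room temperature in Tris·HCl 50 mM pH 8.0 with NaCl 154 mM. Mes-DArg-Pro-Arg-AMC served as substrate (KM 39 μM). Fluorescence was read at ex 355 / em 460 nm, with reactions started by enzyme.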

[8] = molecular target: Prothrombin (Bos taurus, UniProt P00735); test: Inhibition of bovine thrombin using Tos-Gly-Pro-Arg-AMC as substrate by Dixon plot analysis
How it was run: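 Bovine thrombin at 31 pM in assay, KM 5.4 μM for the substrate. Run at room temperature in 50 mM Tris·HCl pH 8.0 with 154 mM NaCl. Fluorescence read at ex 355 / em 460 nm, reaction started by enzyme addition. Ki from Dixon plots, average of at least two measurements.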

[9] = tested on: Plasma; test: Inhibition of TF/Ca2+-induced clotting in human plasma at 10 to 200 nM after 40 mins; assay type: cell-free; conditions: 0.2 µM
How it was run: (§2)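 Clotting was triggered in citrated human plasma at 37 °C by tissue factor (stock 1/500 in assay) plus CaCl2 (12.5 mM in assay), with tPA 12.3 nM present. Inhibitor was tested at 10–200 nM after 5 min preincubation of reagents at 37 °C. Clot formation was followed as the rapid initial OD405 rise to a plateau, read over 40 min.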

[10] = tested on: Plasma; test: Potency index, ratio of aprotinin IC50 to compound IC50 for inhibition of tPA-induced plasmin formation in human plasma; assay type: functional
[11] = molecular target: Trypsin (Homo sapiens, UniProt P07477+P07478+P35030); test: Inhibition of trypsin (unknown origin); assay type: protein assay; how it was run: as §1
[12] = tested on: Plasma; test: Inhibition of TF/Ca2+-induced clotting in human plasma after 40 mins; assay type: cell-free; how it was run: as §2
[13] = molecular target: T1, Plasminogen; test: Inhibition of human plasmin
Target sequence in this assay (P00747 whole entry, looked up): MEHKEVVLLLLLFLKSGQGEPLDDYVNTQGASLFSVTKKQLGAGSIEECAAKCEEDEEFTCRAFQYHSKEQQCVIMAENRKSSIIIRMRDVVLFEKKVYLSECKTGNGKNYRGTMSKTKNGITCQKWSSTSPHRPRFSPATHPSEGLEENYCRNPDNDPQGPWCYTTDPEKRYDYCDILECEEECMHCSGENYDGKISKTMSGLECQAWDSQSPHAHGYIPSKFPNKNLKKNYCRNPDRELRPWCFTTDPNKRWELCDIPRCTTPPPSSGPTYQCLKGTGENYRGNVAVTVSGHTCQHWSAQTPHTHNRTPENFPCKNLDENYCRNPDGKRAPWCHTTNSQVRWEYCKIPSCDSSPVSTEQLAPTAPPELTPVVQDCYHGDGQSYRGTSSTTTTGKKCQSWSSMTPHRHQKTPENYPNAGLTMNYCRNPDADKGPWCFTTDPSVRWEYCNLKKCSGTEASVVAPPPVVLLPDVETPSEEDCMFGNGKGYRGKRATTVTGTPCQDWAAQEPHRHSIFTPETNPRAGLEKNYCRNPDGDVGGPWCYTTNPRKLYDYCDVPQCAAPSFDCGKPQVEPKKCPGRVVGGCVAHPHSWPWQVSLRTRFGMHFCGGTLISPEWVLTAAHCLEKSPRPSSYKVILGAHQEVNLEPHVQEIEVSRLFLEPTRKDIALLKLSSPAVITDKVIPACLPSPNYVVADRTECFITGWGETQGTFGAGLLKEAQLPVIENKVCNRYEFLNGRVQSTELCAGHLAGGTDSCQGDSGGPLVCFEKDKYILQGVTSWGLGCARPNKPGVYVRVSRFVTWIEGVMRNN

Chain of Coagulation factor X (P00742 41-179 limits assumed): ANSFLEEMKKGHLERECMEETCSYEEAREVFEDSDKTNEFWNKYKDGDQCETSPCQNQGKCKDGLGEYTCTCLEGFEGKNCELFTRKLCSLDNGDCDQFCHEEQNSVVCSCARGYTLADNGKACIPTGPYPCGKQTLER
Chain of Coagulation factor X (P00742 235-488 limits assumed): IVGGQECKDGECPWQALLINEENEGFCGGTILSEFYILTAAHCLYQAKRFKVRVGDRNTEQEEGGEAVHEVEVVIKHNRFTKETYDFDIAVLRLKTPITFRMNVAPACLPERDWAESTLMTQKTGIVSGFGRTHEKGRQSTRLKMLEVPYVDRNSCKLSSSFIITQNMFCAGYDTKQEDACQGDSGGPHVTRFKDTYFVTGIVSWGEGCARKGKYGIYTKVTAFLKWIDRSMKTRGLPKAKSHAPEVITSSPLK
Chain of Plasma kallikrein (P03952 20-390 limits assumed): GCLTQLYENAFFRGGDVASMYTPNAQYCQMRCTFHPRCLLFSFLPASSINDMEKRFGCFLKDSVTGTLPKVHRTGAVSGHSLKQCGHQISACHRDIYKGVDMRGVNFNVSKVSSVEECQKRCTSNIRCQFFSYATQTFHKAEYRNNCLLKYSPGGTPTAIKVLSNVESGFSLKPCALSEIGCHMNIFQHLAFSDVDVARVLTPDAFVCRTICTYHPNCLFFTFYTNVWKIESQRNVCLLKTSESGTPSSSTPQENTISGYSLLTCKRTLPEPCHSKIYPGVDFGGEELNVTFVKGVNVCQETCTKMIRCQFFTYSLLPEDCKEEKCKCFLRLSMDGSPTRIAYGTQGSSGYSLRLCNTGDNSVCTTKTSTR
Chain of Plasma kallikrein (P03952 391-638 limits assumed): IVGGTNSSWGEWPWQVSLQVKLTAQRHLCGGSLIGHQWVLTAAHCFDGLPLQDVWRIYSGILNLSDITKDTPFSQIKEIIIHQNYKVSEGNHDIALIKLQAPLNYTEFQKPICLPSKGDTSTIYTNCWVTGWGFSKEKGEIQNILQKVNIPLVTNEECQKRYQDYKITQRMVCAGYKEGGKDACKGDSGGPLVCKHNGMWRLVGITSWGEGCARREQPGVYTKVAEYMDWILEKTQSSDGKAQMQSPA
Chain of Trypsin (Sus scrofa, UniProt P00761) (P00761 whole entry): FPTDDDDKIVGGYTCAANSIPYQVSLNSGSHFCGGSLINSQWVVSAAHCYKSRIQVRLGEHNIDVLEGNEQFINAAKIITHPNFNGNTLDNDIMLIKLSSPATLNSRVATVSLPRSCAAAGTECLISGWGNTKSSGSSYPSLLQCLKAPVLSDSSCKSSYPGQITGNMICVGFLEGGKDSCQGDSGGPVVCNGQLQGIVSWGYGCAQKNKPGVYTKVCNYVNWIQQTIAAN
Chain of Vitamin K-dependent protein C (P04070 43-197 limits assumed): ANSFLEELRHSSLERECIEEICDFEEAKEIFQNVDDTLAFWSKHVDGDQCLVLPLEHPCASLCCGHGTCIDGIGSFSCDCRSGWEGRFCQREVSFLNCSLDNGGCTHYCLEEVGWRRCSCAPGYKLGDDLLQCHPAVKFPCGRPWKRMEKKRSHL
Chain of Vitamin K-dependent protein C (P04070 212-461 limits assumed): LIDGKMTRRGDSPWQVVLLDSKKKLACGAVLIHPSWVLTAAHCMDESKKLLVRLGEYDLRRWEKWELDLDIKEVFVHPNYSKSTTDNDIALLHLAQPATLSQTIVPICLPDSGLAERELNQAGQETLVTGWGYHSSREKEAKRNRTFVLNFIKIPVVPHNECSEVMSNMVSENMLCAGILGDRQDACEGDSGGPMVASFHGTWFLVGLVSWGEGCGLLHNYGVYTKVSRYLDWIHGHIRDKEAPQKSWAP

N=C(N)c1ccc(CNC(=O)[C@@H]2Cc3ccc(cc3)NC(=O)CCN3CCN(CCC(=O)Nc4ccc(cc4)C[C@@H](NS(=O)(=O)NC4CCCCC4)C(=O)N2)CC3)cc1
Ki [1]: 0.13 nM | IC50 [2]: 0.055 µM | Ki [3]: 0.00015 µM | Ki [4]: 0.021 µM | Ki [5]: 17 µM

N=C(N)c1ccc(CNC(=O)[C@@H]2Cc3ccc(cc3)NC(=O)CCN3CCN(CCC(=O)Nc4ccc(cc4)C[C@@H](NS(=O)(=O)c4ccccc4)C(=O)N2)CC3)cc1
Ki [6]: > 13 µM | Ki [7]: 0.8 µM | Ki [8]: 42.7 µM | Ki [1]: 0.07 nM | Ki [4]: 0.062 µM | Ki [5]: > 13 µM

CN(C)S(=O)(=O)N[C@@H]1Cc2ccc(cc2)NC(=O)CN2CCN(CC2)CC(=O)Nc2ccc(cc2)C[C@@H](C(=O)NCc2ccc(C(=N)N)cc2)NC1=O
Ki [5]: 74.7 µM

N=C(N)c1ccc(CNC(=O)[C@@H]2Cc3ccc(cc3)NC(=O)CN3CCN(CC3)CC(=O)Nc3ccc(cc3)C[C@@H](NC(=O)CCCc3ccccc3)C(=O)N2)cc1
Ki [6]: 20.5 µM | Ki [7]: 12.6 µM | Ki [8]: 8.78 µM | Ki [1]: 75.3 nM | Ki [4]: 1.9 µM | Ki [5]: 47.1 µM

N=C(N)c1ccc(CNC(=O)[C@@H]2Cc3ccc(cc3)NC(=O)CN3CCN(CC3)CC(=O)Nc3ccc(cc3)C[C@@H](NC(=O)CCc3ccccc3)C(=O)N2)cc1
Ki [6]: 20.6 µM | Ki [7]: 8.25 µM | Ki [8]: 8.79 µM | Ki [1]: 61.1 nM | Ki [4]: 1.43 µM | Ki [5]: 42 µM

N=C(N)NCCCCNC(=O)[C@@H]1Cc2ccc(cc2)NC(=O)CCN2CCN(CCC(=O)Nc3ccc(cc3)C[C@@H](NS(=O)(=O)NC3CCCCC3)C(=O)N1)CC2
Ki [6]: 28.9 µM | Ki [7]: 10.4 µM | Ki [8]: 1.71 µM | Ki [1]: 3.7 nM | Ki [4]: 0.59 µM | Ki [5]: 49.3 µM

N=C(N)c1ccc(CNC(=O)[C@@H]2Cc3ccc(cc3)NC(=O)CCN3CCN(CCC(=O)Nc4ccc(cc4)C[C@@H](NC(=O)CCc4ccccc4)C(=O)N2)CC3)cc1
Ki [6]: 16.1 µM | Ki [7]: 7.41 µM | Ki [8]: 0.199 µM | Ki [1]: 3.93 nM | Ki [4]: 0.757 µM | Ki [5]: 28 µM

COC(=O)N[C@@H]1Cc2ccc(cc2)NC(=O)CCN2CCN(CCC(=O)Nc3ccc(cc3)C[C@@H](C(=O)NCc3ccc(C(=N)N)cc3)NC1=O)CC2
Ki [6]: 50.7 µM | Ki [7]: 7.25 µM | Ki [8]: 15.3 µM | Ki [1]: 0.77 nM | Ki [3]: 0.00085 µM | Ki [4]: 0.109 µM | Ki [5]: 51.5 µM

N=C(N)c1ccc(CNC(=O)[C@@H]2Cc3ccc(cc3)NC(=O)CN3CCN(CC3)CC(=O)Nc3ccc(cc3)C[C@@H](NS(=O)(=O)c3ccccc3)C(=O)N2)cc1
Ki [6]: > 15 µM | Ki [7]: 0.54 µM | Ki [8]: 20.7 µM | Ki [1]: 0.51 nM | Ki [4]: 0.501 µM | Ki [5]: > 30 µM

NCc1ccc(CNC(=O)[C@@H]2Cc3ccc(cc3)NC(=O)CCN3CCN(CCC(=O)Nc4ccc(cc4)C[C@@H](NS(=O)(=O)c4ccccc4)C(=O)N2)CC3)cc1.O=C(O)C(F)(F)F.O=C(O)C(F)(F)F.O=C(O)C(F)(F)F
Activity [9]: Non-Toxic | Ki [6]: > 100 µM | Ki [7]: 48.7 µM | Ki [8]: 36.9 µM | Ki [1]: 0.56 nM | IC50 [2]: 0.081 µM | Ki [3]: 0.00054 µM | Ki [4]: 1.54 µM | Ratio IC50 [10]: 3 | Ki [5]: > 100 µM

NCc1ccc(CNC(=O)[C@@H]2Cc3ccc(cc3)NC(=O)CCN3CCN(CCC(=O)Nc4ccc(cc4)C[C@@H](NS(=O)(=O)Cc4ccccc4)C(=O)N2)CC3)cc1
Ki [1]: 1.2 nM | Ki [4]: 0.156 µM | Ki [5]: 32 µM

N=C(N)c1ccc(CNC(=O)[C@@H]2Cc3ccc(cc3)NC(=O)CCN3CCN(CCC(=O)Nc4ccc(cc4)C[C@@H](N)C(=O)N2)CC3)cc1
Ki [5]: 106 µM

NCc1ccc(CNC(=O)[C@@H]2Cc3ccc(cc3)NC(=O)CCN3CCN(CCC(=O)Nc4ccc(cc4)C[C@@H](NS(=O)(=O)NC4CCCCC4)C(=O)N2)CC3)cc1
Ki [6]: > 100 µM | Ki [7]: 43.2 µM | Ki [8]: 7.13 µM | Ki [1]: 0.52 nM | IC50 [2]: 0.1 µM | Ki [3]: 0.00043 µM | Ki [4]: 0.351 µM | Ki [5]: > 100 µM

N=C(N)c1ccc(CNC(=O)[C@H](Cc2cccc(CN)c2)NC(=O)[C@@H](CCCc2ccccc2)NS(=O)(=O)Cc2cccc(C(=O)O)c2)cc1
Ki [11]: 0.0036 µM | Activity [12]: Toxic

N=C(N)c1ccc(CNC(=O)[C@@H]2Cc3ccc(cc3)NC(=O)CCN3CCN(CCC(=O)Nc4ccc(cc4)C[C@@H](NC(=O)Cc4ccccc4)C(=O)N2)CC3)cc1
Ki [5]: 96.5 µM

N=C(N)c1ccc(CNC(=O)[C@@H]2Cc3ccc(cc3)NC(=O)CCN3CCN(CCC(=O)Nc4ccc(cc4)C[C@@H](NC(=O)CCCc4ccccc4)C(=O)N2)CC3)cc1
Ki [6]: 11.5 µM | Ki [7]: 10.5 µM | Ki [8]: 0.712 µM | Ki [1]: 22.7 nM | Ki [4]: 1 µM | Ki [5]: 39.7 µM

CC(C)(C)OC[C@@H](NS(=O)(=O)Cc1ccccc1)C(=O)NCC(=O)NCc1ccc(C(=N)N)cc1
Ki [13]: 7.7 µM

CC(C)(C)OC[C@@H](NS(=O)(=O)c1ccccc1)C(=O)NCC(=O)NCc1ccc(C(=N)N)cc1
Ki [13]: 24 µM

N=C(N)c1ccc(CNC(=O)[C@@H]2Cc3ccc(cc3)NC(=O)CN3CCN(CC3)CC(=O)Nc3ccc(cc3)C[C@@H](NC(=O)Cc3ccccc3)C(=O)N2)cc1
Ki [6]: 202 µM | Ki [7]: 7.27 µM | Ki [8]: 72.2 µM | Ki [1]: 81.3 nM | Ki [5]: 212 µM

NCCCCNC(=O)[C@@H]1Cc2ccc(cc2)NC(=O)CCN2CCN(CCC(=O)Nc3ccc(cc3)C[C@@H](NS(=O)(=O)NC3CCCCC3)C(=O)N1)CC2
Ki [6]: 39.5 µM | Ki [7]: 64.4 µM | Ki [8]: 21.9 µM | Ki [1]: 50.6 nM | Ki [4]: 6.2 µM | Ki [5]: 85.9 µM

N=C(N)c1ccc(CNC(=O)[C@@H]2Cc3ccc(cc3)NC(=O)CCN3CCN(CCC(=O)Nc4ccc(cc4)C[C@@H](NC(=O)OCc4ccccc4)C(=O)N2)CC3)cc1
Ki [4]: 0.103 µM | Ki [5]: 46.5 µM

CCCCS(=O)(=O)N[C@@H]1Cc2ccc(cc2)NC(=O)CCN2CCN(CCC(=O)Nc3ccc(cc3)C[C@@H](C(=O)NCc3ccc(C(=N)N)cc3)NC1=O)CC2
Ki [6]: 34.4 µM | Ki [7]: 0.701 µM | Ki [8]: 14.1 µM | Ki [1]: 0.45 nM | Ki [4]: 0.0137 µM | Ki [5]: 4.28 µM

N=C(N)c1ccc(CNC(=O)[C@@H]2Cc3ccc(cc3)NC(=O)CN3CCN(CC3)CC(=O)Nc3ccc(cc3)C[C@@H](NC(=O)OCc3ccccc3)C(=O)N2)cc1
Ki [1]: 5.2 nM | Ki [5]: 93.4 µM

N=C(N)c1ccc(CNC(=O)[C@@H]2Cc3ccc(cc3)NC(=O)CN3CCN(CC3)CC(=O)Nc3ccc(cc3)C[C@@H](NS(=O)(=O)NC3CCCCC3)C(=O)N2)cc1
Ki [8]: 15.8 µM | IC50 [2]: 0.053 µM | Ki [3]: 0.00042 µM | Ki [4]: 0.136 µM | Ki [5]: > 30 µM

N=C(N)c1ccc(CNC(=O)[C@@H]2Cc3ccc(cc3)NC(=O)CCN3CCN(CCC(=O)Nc4ccc(cc4)C[C@@H](NC=O)C(=O)N2)CC3)cc1
Ki [6]: > 100 µM | Ki [7]: 3.87 µM | Ki [8]: > 100 µM | Ki [1]: 2.69 nM | Ki [4]: 0.561 µM | Ki [5]: 62.9 µM

N=C(N)c1ccc(CNC(=O)[C@@H]2Cc3ccc(cc3)NC(=O)CN3CCN(CC3)CC(=O)Nc3ccc(cc3)C[C@@H](N)C(=O)N2)cc1
Ki [6]: 114 µM | Ki [7]: 9.09 µM | Ki [8]: 173 µM | Ki [1]: 66.3 nM | Ki [5]: 130 µM

CC(C)(C)OC(=O)N[C@@H]1Cc2ccc(cc2)NC(=O)CCN2CCN(CCC(=O)Nc3ccc(cc3)C[C@@H](C(=O)NCc3ccc(CN)cc3)NC1=O)CC2
Ki [6]: > 100 µM | Ki [7]: > 100 µM | Ki [8]: 15.6 µM | Ki [1]: 19.7 nM | Ki [4]: 3.15 µM | Ki [5]: > 100 µM
